Data as given in ChEMBL document CHEMBL4364268, “Carvacrol prodrugs as novel antimicrobial agents” (Eur J Med Chem, 2019).
In brackets after ≈: the same amount, converted by molar mass.

Columns and labels:
[1] = tested on: Candida albicans; assay: Antifungal activity against Candida albicans after 24 hrs by EUCAST method; type: functional
[2] = n-Octanol/water partition coefficient, log P of compound by HPLC analysis; type: physicochemical
[3] = Stability in human plasma by HPLC analysis; type: ADME, cell-free
How it was run: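 Compound stock was added to 80% human plasma (diluted with 0.02 M phosphate buffer, pH 7.4) at 37 °C. Samples taken over time were stopped with 0.01 M HCl in methanol and centrifuged 5 min at 5000 g. Supernatant was analysed by HPLC-UV at 274 nm (C18, water/ACN + 0.1% TFA, isocratic, 1 mL/min).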

[4] = Aqueous solubility of compound at 50 mg after 1 hr by HPLC analysis; type: physicochemical; conditions: water
[5] = tested on: Candida dubliniensis; assay: Antifungal activity against Candida dubliniensis CBS7987 assessed as zone of inhibition by disc diffusion method; type: functional
How it was run: (§1)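 Disc diffusion on potato dextrose medium with 0.8% agar against Candida strains. Fluconazole and amphotericin B served as positive controls. Inhibition zone was measured in mm.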

[6] = tested on: Nakaseomyces glabratus; assay: Antifungal activity against Candida glabrata ATCC 2001 assessed as zone of inhibition by disc diffusion method; type: functional; how it was run: as §1
[7] = tested on: Candida parapsilosis; assay: Antifungal activity against Candida parapsilosis ATCC 22019 assessed as zone of inhibition by disc diffusion method; type: functional; how it was run: as §1
[8] = tested on: Candida tropicalis; assay: Antifungal activity against Candida tropicalis KUEN 1025 assessed as zone of inhibition by disc diffusion method; type: functional; how it was run: as §1
[9] = tested on: Candida albicans; assay: Antifungal activity against Candida albicans ATCC 10231 assessed as zone of inhibition by disc diffusion method; type: functional; how it was run: as §1
[10] = tested on: Blood; assay: Antioxidant activity in human blood assessed as total antioxidant capacity at 10 uM after 48 hrs (reference value: 6.3 +/- 0.5); type: functional
[11] = tested on: Streptococcus pyogenes; assay: Antibacterial activity against Streptococcus pyogenes incubated for 18 to 24 hrs by CLSI-based broth microdilution method; type: functional
[12] = tested on: Acinetobacter baumannii; assay: Antibacterial activity against Acinetobacter baumannii incubated for 18 to 24 hrs by CLSI-based broth microdilution method; type: functional
[13] = tested on: Pseudomonas aeruginosa; assay: Antibacterial activity against Pseudomonas aeruginosa incubated for 18 to 24 hrs by CLSI-based broth microdilution method; type: functional
[14] = tested on: Klebsiella pneumoniae; assay: Antibacterial activity against Klebsiella pneumoniae incubated for 18 to 24 hrs by CLSI-based broth microdilution method; type: functional
[15] = tested on: Escherichia coli; assay: Antibacterial activity against Escherichia coli incubated for 18 to 24 hrs by CLSI-based broth microdilution method; type: functional
[16] = tested on: Streptococcus agalactiae; assay: Antibacterial activity against Streptococcus agalactiae incubated for 18 to 24 hrs by CLSI-based broth microdilution method; type: functional
[17] = tested on: Streptococcus pneumoniae; assay: Antibacterial activity against Streptococcus pneumoniae incubated for 18 to 24 hrs by CLSI-based broth microdilution method; type: functional
[18] = tested on: Enterococcus faecalis; assay: Antibacterial activity against Enterococcus faecalis incubated for 18 to 24 hrs by CLSI-based broth microdilution method; type: functional
[19] = tested on: Staphylococcus epidermidis; assay: Antibacterial activity against Staphylococcus epidermidis incubated for 18 to 24 hrs by CLSI-based broth microdilution method; type: functional
[20] = tested on: Staphylococcus aureus; assay: Antibacterial activity against Staphylococcus aureus incubated for 18 to 24 hrs by CLSI-based broth microdilution method; type: functional

In the case of Cc1ccc(C(C)C)cc1OC(=O)CCC(=O)N[C@@H](CCCNC(=N)N)C(=O)O, the MIC [1] is reported as greater than 6400 µg/mL.
Compound Cc1ccc(C(C)C)cc1OC(=O)CCC(=O)N[C@@H](CCCCN)C(=O)O has an MIC [1] greater than 6400 µg/mL.
Compound Cc1ccc(C(C)C)cc1OC(=O)CCCC(=O)NCC(=O)O has an MIC [1] greater than 6400 µg/mL.
With Cc1ccc(C(C)C)cc1OC(=O)CCCC(=O)O the MIC [1] was greater than 6400 µg/mL.
Cc1ccc(C(C)C)cc1OC(=O)CCC(=O)NCC(=O)O showed an MIC [1] of 6400 µg/mL (≈ 20800 µM).
With Cc1ccc(C(C)C)cc1OC(=O)CCCC(=O)N[C@@H](CCCNC(=N)N)C(=O)O the MIC [1] was greater than 6400 µg/mL.
Compound Cc1ccc(C(C)C)cc1OC(=O)CCC(=O)N[C@@H](Cc1c[nH]cn1)C(=O)O has a logP [2] of less than 2.4 and an MIC [1] greater than 6400 µg/mL.
Work on Cc1ccc(C(C)C)cc1OC(=O)CCCC(=O)N[C@@H](CCCCN)C(=O)O yielded an MIC [1] greater than 6400 µg/mL.
Compound CC(C)=CCC[C@@H](C)CC(=O)Oc1cc(C(C)C)ccc1C has an MIC [1] greater than 6400 µg/mL.
For CC(C)=CC(=O)Oc1cc(C(C)C)ccc1C, the MIC [1] was greater than 6400 µg/mL.
Work on CC(C)=CCOc1cc(C(C)C)ccc1C yielded a K [3] of 0.0294 h⁻¹.
Work on Cc1ccc(C(C)C)cc1OC(=O)CCC(=O)NCCN.Cl yielded an MIC [1] of 3200 µg/mL.
Compound Cc1ccc(C(C)C)cc1OC(=O)CCCC(=O)N[C@@H](Cc1c[nH]cn1)C(=O)O has a logP [2] of less than 2.4, a solubility at 1 h [4] of 3330 µg/mL (≈ 8300 µM) and an MIC [1] greater than 6400 µg/mL.
Compound Cc1ccc(C(C)C)cc1OC(=O)CCC(=O)NCCN(C)C.Cl has an MIC [1] greater than 6400 µg/mL.
In the case of CC(C)=CCC/C(C)=C/COc1cc(C(C)C)ccc1C, the K [3] is reported as 0.1716 h⁻¹.
In the case of Cc1ccc(C(C)C)cc1OC(=O)CCCC(=O)NCCN.Cl, the MIC [1] is reported as greater than 6400 µg/mL.
CC(C)=CCC/C(C)=C/C(=O)Oc1cc(C(C)C)ccc1C showed an MIC [1] greater than 6400 µg/mL.
CC(C)=CCC/C(C)=C/CC/C(C)=C/COc1cc(C(C)C)ccc1C gave an MIC [1] greater than 6400 µg/mL.
Work on Cc1ccc(C(C)C)cc1OC(=O)CCCC(=O)NCCN(C)C.Cl yielded an MIC [1] greater than 6400 µg/mL.
With C[C@@H]1[C@H](O)[C@@H](C)/C=C/C=C/C=C/C=C/C=C/C=C/C=C/[C@H](O[C@@H]2O[C@H](C)[C@@H](O)[C@H](N)[C@@H]2O)C[C@@H]2O[C@](O)(C[C@@H](O)C[C@@H](O)[C@H](O)CC[C@@H](O)C[C@@H](O)CC(=O)O[C@H]1C)C[C@H](O)[C@H]2C(=O)O [AMPHOTERICIN B] the “inhibition zone (IZ)” value [5] was 10 mm, the “inhibition zone (IZ)” value [6] was 12 mm and the “inhibition zone (IZ)” value [7] was 9 mm. The “inhibition zone (IZ)” value [8] was 10 mm and the “inhibition zone (IZ)” value [9] was 10 mm.
O=C1O[C@H]([C@@H](O)CO)C(O)=C1O [ASCORBIC ACID] showed an Activity [10] of 19.4.
With Cc1ccc(C(C)C)cc1O [CARVACROL] the logP [2] was 3.5, the “inhibition zone (IZ)” value [5] was 7 mm and the “inhibition zone (IZ)” value [6] was 8 mm. For the same compound, the “inhibition zone (IZ)” value [7] was 7 mm, the “inhibition zone (IZ)” value [8] was 10 mm and the “inhibition zone (IZ)” value [9] was 9 mm. The MIC [1] was 1250 µg/mL (≈ 8320 µM), the MIC [11] was 64 to 256 µg/mL (≈ 426 to 1700 µM) and the MIC50 [11] was 128 µg/mL (≈ 852 µM). It also gave an MIC90 [11] of 256 µg/mL (≈ 1700 µM), an MIC [12] of 64 to 256 µg/mL (≈ 426 to 1700 µM) and an MIC50 [12] of 128 µg/mL (≈ 852 µM). It also gave an MIC90 [12] of 256 µg/mL (≈ 1700 µM), an MIC [13] of no less than 512 µg/mL and an MIC50 [13] greater than 512 µg/mL. The MIC90 [13] was greater than 512 µg/mL, the MIC [14] was 512 µg/mL (≈ 3410 µM) and the MIC50 [14] was 512 µg/mL (≈ 3410 µM). For the same compound, the MIC90 [14] was 512 µg/mL (≈ 3410 µM), the MIC [15] was 256 µg/mL (≈ 1700 µM) and the MIC50 [15] was 256 µg/mL (≈ 1700 µM). The MIC90 [15] was 256 µg/mL (≈ 1700 µM), the MIC [16] was 256 to 512 µg/mL (≈ 1700 to 3410 µM) and the MIC50 [16] was 256 µg/mL (≈ 1700 µM). For the same compound, the MIC90 [16] was 512 µg/mL (≈ 3410 µM), the MIC [17] was 64 to 256 µg/mL (≈ 426 to 1700 µM) and the MIC50 [17] was 128 µg/mL (≈ 852 µM). The MIC90 [17] was 256 µg/mL (≈ 1700 µM), the MIC [18] was 128 to 512 µg/mL (≈ 852 to 3410 µM) and the MIC50 [18] was 256 µg/mL (≈ 1700 µM). It also gave an MIC90 [18] of 256 µg/mL (≈ 1700 µM), an MIC [19] of 256 µg/mL (≈ 1700 µM) and an MIC50 [19] of 256 µg/mL (≈ 1700 µM). For the same compound, the MIC90 [19] was 256 µg/mL (≈ 1700 µM), the MIC [20] was 256 µg/mL (≈ 1700 µM) and the MIC50 [20] was 256 µg/mL (≈ 1700 µM). The MIC90 [20] was 256 µg/mL (≈ 1700 µM).
OC(Cn1cncn1)(Cn1cncn1)c1ccc(F)cc1F [FLUCONAZOLE] gave an MIC [1] of 250 µg/mL (≈ 816 µM).
